Assay results as given in ChEMBL document CHEMBL4270612, “Discovery of dual GyrB/ParE inhibitors active against Gram-negative bacteria” (Eur J Med Chem, 2018).
≈ marks a conversion by molar mass, not a printed value.

Tests used:
Acinetobacter baumannii [1] = experiment: Antibacterial activity against Acinetobacter baumannii ARC3515 after 24 hrs by broth microdilution method; type: functional; details: ARC3515, 24 h
Method in brief: (§1)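 Broth microdilution per CLSI. Bacterial suspension adjusted to 1×10^6 CFU/mL in cation-adjusted Mueller–Hinton broth and mixed 1:1 with 2-fold serial compound dilutions. Final DMSO 2.5% v/v. Plates incubated at 35 °C with shaking at 140 rpm for 24 h.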

Pseudomonas aeruginosa [2] = experiment: Antibacterial activity against Pseudomonas aeruginosa ARC3504 after 24 hrs by broth microdilution method; type: functional; details: ARC3504, 24 h; method in brief: as §1
Acinetobacter baumannii [3] = experiment: Antibacterial activity against Acinetobacter baumannii ARC3492 after 24 hrs by broth microdilution method; type: functional; details: ARC3492, 24 h
Method in brief: (§2)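 Broth microdilution per CLSI. Bacterial suspension adjusted to 1×10^6 CFU/mL in cation-adjusted Mueller–Hinton broth and mixed 1:1 with 2-fold serial compound dilutions. Plates incubated at 35 °C with shaking at 140 rpm for 24 h.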

Staphylococcus aureus [4] = experiment: Antibacterial activity against methicillin-resistant Staphylococcus aureus FQ-R after 24 hrs by broth microdilution method; type: functional
Method in brief: (§3)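 Broth microdilution per CLSI. Bacterial suspensions adjusted to 1×10^6 CFU/mL in cation-adjusted Mueller–Hinton broth, mixed 1:1 with 2-fold serial compound dilutions (final DMSO 2.5% v/v). Incubation 35 °C, 140 rpm, 24 h.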

Acinetobacter baumannii [5] = experiment: Antibacterial activity against Acinetobacter baumannii ARC3657 after 24 hrs by broth microdilution method; type: functional; details: ARC3657, 24 h; method in brief: as §1
Pseudomonas aeruginosa [6] = experiment: Antibacterial activity against Pseudomonas aeruginosa ARC3756 after 24 hrs by broth microdilution method; type: functional; details: ARC3756, 24 h; method in brief: as §2
Escherichia coli = experiment: Antibacterial activity against tolC deficient Escherichia coli after 24 hrs by broth microdilution method; type: functional
Method in brief: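 Broth microdilution per CLSI guidelines. Inoculum adjusted to 1×10^6 CFU/mL in cation-adjusted Mueller–Hinton broth, added 1:1 to 2-fold serial compound dilutions; final DMSO 2.5% v/v. Plates incubated 35 °C, 140 rpm, 24 h.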

Streptococcus pyogenes = experiment: Antibacterial activity against Streptococcus pyogenes ARC838 after 24 hrs by broth microdilution method; type: functional; details: ARC838, 24 h; method in brief: as §2
Staphylococcus aureus [7] = experiment: Antibacterial activity against methicillin-resistant Staphylococcus aureus USA100 after 24 hrs by broth microdilution method; type: functional; details: USA100, 24 h; method in brief: as §3
Acinetobacter baumannii [8] = experiment: Antibacterial activity against Acinetobacter baumannii ARC2781 after 24 hrs by broth microdilution method; type: functional; details: ARC2781, 24 h; method in brief: as §2
Staphylococcus aureus [9] = experiment: Antibacterial activity against Staphylococcus aureus ATCC 29213 after 24 hrs in presence of 2% human albumin by broth microdilution method; type: functional; details: ATCC 29213, 24 h
Haemophilus influenzae = experiment: Antibacterial activity against Haemophilus influenzae ATCC 49247 after 24 hrs by broth microdilution method; type: functional; details: ATCC 49247, 24 h; method in brief: as §1
Acinetobacter baumannii [10] = experiment: Antibacterial activity against Acinetobacter baumannii ARC3486 after 24 hrs by broth microdilution method; type: functional; details: ARC3486, 24 h; method in brief: as §1
Pseudomonas aeruginosa [11] = experiment: Antibacterial activity against Pseudomonas aeruginosa ARC003 after 24 hrs by broth microdilution method; type: functional; details: ARC003, 24 h; method in brief: as §1
Candida albicans = experiment: Antifungal activity against Candida albicans ATCC 90028 after 24 hrs by broth microdilution method; type: functional; details: ATCC 90028, 24 h
Acinetobacter baumannii [12] = experiment: Antibacterial activity against Acinetobacter baumannii ARC2779 after 24 hrs by broth microdilution method; type: functional; details: ARC2779, 24 h; method in brief: as §1
Klebsiella pneumoniae = experiment: Antibacterial activity against Klebsiella pneumoniae ARC1865 after 24 hrs by broth microdilution method; type: functional; details: ARC1865, 24 h; method in brief: as §1
Pseudomonas aeruginosa [13] = experiment: Antibacterial activity against Pseudomonas aeruginosa ARC3505 after 24 hrs by broth microdilution method; type: functional; details: ARC3505, 24 h; method in brief: as §1
Pseudomonas aeruginosa [14] = experiment: Antibacterial activity against Pseudomonas aeruginosa ARC3611 after 24 hrs by broth microdilution method; type: functional; details: ARC3611, 24 h; method in brief: as §1
Enterobacter cloacae = experiment: Antibacterial activity against Enterobacter cloacae ARC3528 after 24 hrs by broth microdilution method; type: functional; details: ARC3528, 24 h; method in brief: as §1
Pseudomonas aeruginosa [15] = experiment: Antibacterial activity against Pseudomonas aeruginosa ARC4063 after 24 hrs by broth microdilution method; type: functional; details: ARC4063, 24 h; method in brief: as §2
Pseudomonas aeruginosa [16] = experiment: Antibacterial activity against Pseudomonas aeruginosa ARC3502 after 24 hrs by broth microdilution method; type: functional; details: ARC3502, 24 h; method in brief: as §2
Acinetobacter baumannii [17] = experiment: (§4) Antibacterial activity against Acinetobacter baumannii ARC3495 after 24 hrs by broth microdilution method; type: functional; details: ARC3495, 24 h; method in brief: as §1
Acinetobacter baumannii [18] = experiment: Antibacterial activity against Acinetobacter baumannii ARC3659 after 24 hrs by broth microdilution method; type: functional; details: ARC3659, 24 h; method in brief: as §1
[19] = Protein binding in human plasma; type: ADME, cell-free; details: read-out: PPB (converted)
Acinetobacter baumannii [20] = experiment: Antibacterial activity against Acinetobacter baumannii ARC3882 after 24 hrs by broth microdilution method; type: functional; details: ARC3882, 24 h; method in brief: as §1
[21] = Growth inhibition of human A549 cells; type: cell-based
Acinetobacter baumannii [22] = experiment: Antibacterial activity against Acinetobacter baumannii ARC3484 after 24 hrs by broth microdilution method; type: functional; details: ARC3484, 24 h; method in brief: as §2
[23] = Thermodynamic solubility of the compound at pH 7.4; type: physicochemical; details: buffer, read-out: Therm_solubility
Acinetobacter baumannii [24] = experiment: as §4; type: functional; details: ARC3495, 24 h; method in brief: as §1; remark: listed apart in the source
Acinetobacter baumannii [25] = experiment: Antibacterial activity against Acinetobacter baumannii ARC2674 after 24 hrs by broth microdilution method; type: functional; details: ARC2674, 24 h; method in brief: as §1
Pseudomonas aeruginosa [26] = experiment: Antibacterial activity against Pseudomonas aeruginosa ARC3514 after 24 hrs by broth microdilution method; type: functional; details: ARC3514, 24 h; method in brief: as §2
Acinetobacter baumannii [27] = experiment: Antibacterial activity against Acinetobacter baumannii ARC3513 after 24 hrs by broth microdilution method; type: functional; details: ARC3513, 24 h; method in brief: as §1
Pseudomonas aeruginosa [28] = experiment: Antibacterial activity against Pseudomonas aeruginosa ARC3925 after 24 hrs by broth microdilution method; type: functional; details: ARC3925, 24 h; method in brief: as §2
Acinetobacter baumannii [29] = experiment: Antibacterial activity against Acinetobacter baumannii ARC2782 after 24 hrs by broth microdilution method; type: functional; details: ARC2782, 24 h; method in brief: as §1
Acinetobacter baumannii [30] = experiment: Antibacterial activity against Acinetobacter baumannii ARC3489 after 24 hrs by broth microdilution method; type: functional; details: ARC3489, 24 h; method in brief: as §1
Pseudomonas aeruginosa [31] = experiment: Antibacterial activity against Pseudomonas aeruginosa ARC3511 after 24 hrs by broth microdilution method; type: functional; details: ARC3511, 24 h; method in brief: as §2
Pseudomonas aeruginosa [32] = experiment: Antibacterial activity against Pseudomonas aeruginosa ARC3729 after 24 hrs by broth microdilution method; type: functional; details: ARC3729, 24 h; method in brief: as §1
Pseudomonas aeruginosa [33] = experiment: Antibacterial activity against Pseudomonas aeruginosa PAO1 after 24 hrs by broth microdilution method; type: functional; details: PAO1, 24 h; method in brief: as §1
Pseudomonas aeruginosa [34] = experiment: Antibacterial activity against Pseudomonas aeruginosa ARC3506 after 24 hrs by broth microdilution method; type: functional; details: ARC3506, 24 h; method in brief: as §1
Pseudomonas aeruginosa [35] = experiment: Antibacterial activity against Pseudomonas aeruginosa harboring MexABCDXY deletion mutant after 24 hrs by broth microdilution method; type: functional; method in brief: as §3
[36] = target: DNA topoisomerase 4 subunit B (Escherichia coli K-12, UniProt P20083); experiment: Inhibition of Escherichia coli ParE
Pseudomonas aeruginosa [37] = experiment: Antibacterial activity against Pseudomonas aeruginosa ARC3606 after 24 hrs by broth microdilution method; type: functional; details: ARC3606, 24 h; method in brief: as §1
Pseudomonas aeruginosa [38] = experiment: Antibacterial activity against Pseudomonas aeruginosa ARC3916 after 24 hrs by broth microdilution method; type: functional; details: ARC3916, 24 h; method in brief: as §1

Chain of DNA topoisomerase 4 subunit B (P20083 whole entry): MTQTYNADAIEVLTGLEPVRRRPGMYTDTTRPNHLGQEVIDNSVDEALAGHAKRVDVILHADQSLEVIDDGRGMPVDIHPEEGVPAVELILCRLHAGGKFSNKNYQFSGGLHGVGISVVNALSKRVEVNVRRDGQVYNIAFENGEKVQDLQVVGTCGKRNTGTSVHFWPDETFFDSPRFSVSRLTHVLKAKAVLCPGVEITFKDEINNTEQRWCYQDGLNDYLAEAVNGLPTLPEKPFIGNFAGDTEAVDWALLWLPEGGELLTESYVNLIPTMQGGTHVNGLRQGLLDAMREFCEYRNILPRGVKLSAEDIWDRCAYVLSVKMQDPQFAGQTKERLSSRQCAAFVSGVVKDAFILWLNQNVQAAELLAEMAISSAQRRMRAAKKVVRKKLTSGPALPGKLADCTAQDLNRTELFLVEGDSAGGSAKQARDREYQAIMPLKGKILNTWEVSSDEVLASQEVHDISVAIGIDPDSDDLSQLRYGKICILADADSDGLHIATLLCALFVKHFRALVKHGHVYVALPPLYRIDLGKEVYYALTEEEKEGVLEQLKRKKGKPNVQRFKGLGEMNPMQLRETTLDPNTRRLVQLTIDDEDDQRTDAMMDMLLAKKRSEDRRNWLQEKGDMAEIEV

CCNC(=O)Nc1cc(-c2nc(C(F)(F)F)cs2)c(-c2cc(-c3n[nH]c(=O)o3)cnc2N2C3CCC2CN(C)C3)cn1
MIC (Acinetobacter baumannii [1]): 1 µg/mL (≈ 1.66 µM) | MIC (Pseudomonas aeruginosa [2]): 8 µg/mL (≈ 13.3 µM) | MIC (Acinetobacter baumannii [3]): 1 µg/mL (≈ 1.66 µM) | MIC (Staphylococcus aureus [4]): < 0.06 µg/mL | MIC (Acinetobacter baumannii [5]): 2 µg/mL (≈ 3.32 µM) | MIC (Pseudomonas aeruginosa [6]): 8 µg/mL (≈ 13.3 µM) | MIC (Escherichia coli): 0.12 µg/mL (≈ 0.199 µM) | MIC (Streptococcus pyogenes): < 0.06 µg/mL | MIC (Staphylococcus aureus [7]): < 0.06 µg/mL | MIC (Acinetobacter baumannii [8]): 0.25 µg/mL (≈ 0.416 µM) | MIC (Staphylococcus aureus [9]): < 0.06 µg/mL | MIC (Haemophilus influenzae): < 0.06 µg/mL | MIC (Acinetobacter baumannii [10]): 2 µg/mL (≈ 3.32 µM) | MIC (Pseudomonas aeruginosa [11]): 2 µg/mL (≈ 3.32 µM) | MIC (Candida albicans): > 64 µg/mL | MIC (Acinetobacter baumannii [12]): 1 µg/mL (≈ 1.66 µM) | MIC (Klebsiella pneumoniae): 32 µg/mL (≈ 53.2 µM) | MIC (Pseudomonas aeruginosa [13]): 8 µg/mL (≈ 13.3 µM) | MIC (Pseudomonas aeruginosa [14]): 4 µg/mL (≈ 6.65 µM) | MIC (Enterobacter cloacae): 32 µg/mL (≈ 53.2 µM) | MIC (Pseudomonas aeruginosa [15]): 8 µg/mL (≈ 13.3 µM) | MIC (Pseudomonas aeruginosa [16]): 8 µg/mL (≈ 13.3 µM) | MIC (Acinetobacter baumannii [17]): 0.5 µg/mL (≈ 0.831 µM) | MIC (Acinetobacter baumannii [18]): 1 µg/mL (≈ 1.66 µM) | fraction unbound [19]: 0.211 | MIC (Acinetobacter baumannii [20]): 1 µg/mL (≈ 1.66 µM) | GI50 [21]: > 40000 nM | MIC (Acinetobacter baumannii [22]): 2 µg/mL (≈ 3.32 µM) | solubility thermodynamic [23]: 1490 µM (≈ 896 µg/mL) | MIC (Acinetobacter baumannii [24]): 0.5 µg/mL (≈ 0.831 µM) | MIC (Acinetobacter baumannii [25]): 4 µg/mL (≈ 6.65 µM) | MIC (Pseudomonas aeruginosa [26]): 4 µg/mL (≈ 6.65 µM) | MIC (Acinetobacter baumannii [27]): 4 µg/mL (≈ 6.65 µM) | MIC (Pseudomonas aeruginosa [28]): 8 µg/mL (≈ 13.3 µM) | MIC (Acinetobacter baumannii [29]): 1 µg/mL (≈ 1.66 µM) | MIC (Acinetobacter baumannii [30]): 1 µg/mL (≈ 1.66 µM) | MIC (Pseudomonas aeruginosa [31]): 2 µg/mL (≈ 3.32 µM) | MIC (Pseudomonas aeruginosa [32]): 4 µg/mL (≈ 6.65 µM) | MIC (Pseudomonas aeruginosa [33]): 2.4 µg/mL (≈ 3.99 µM) | MIC (Pseudomonas aeruginosa [34]): 4 µg/mL (≈ 6.65 µM) | MIC (Pseudomonas aeruginosa [35]): 0.3 µg/mL (≈ 0.499 µM) | IC50 [36]: 4 nM | MIC (Pseudomonas aeruginosa [37]): 8 µg/mL (≈ 13.3 µM) | MIC (Pseudomonas aeruginosa [38]): 4 µg/mL (≈ 6.65 µM)
